Assay results reported in the EternaBench riboswitch data.

System: MS2 coat protein
Experiment: apparent Kd, MS2 coat protein; higher = weaker binding; RNA-MaP array; FMN 200 µM where present
Summary of the method: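 SNAP-549-labelled MS2 coat protein, doubled from 0.7 or 1.5 nM to 3 µM, was titrated over designs transcribed by stalled E. coli RNA polymerase on Illumina sequencing-chip clusters. Titrations were run without and then with constant ligand in 100 mM Tris-HCl pH 7.5, 80 mM KCl, 4 mM MgCl2, BSA, DTT, yeast tRNA and Tween-20. The apparent Kd is the median of filtered per-cluster fits to green signal normalised to red-channel RNA signal and control-cluster median Fmax.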

[1] = designed as: ON switch for flavin mononucleotide, no ligand
[2] = ligand present: flavin mononucleotide, designed as: ON switch for flavin mononucleotide
[3] = designed as: OFF switch for flavin mononucleotide, no ligand
[4] = ligand present: flavin mononucleotide, designed as: OFF switch for flavin mononucleotide

| Sequence | apparent Kd [1] | apparent Kd [2] | apparent Kd [3] | apparent Kd [4] |
| --- | --- | --- | --- | --- |
| AAAAAAAAAAGUGAGGAUAUGGGAAAAUUAACAUGAGGAUCACCCAUGUGAUAAAAAAAAAAAAACCAGAAGGUACAAAAAAAAAA | 69.5 nM | 26.4 nM | – | – |
| UGAGAUGUAGUAGGAUAUCAGGUUACAUGAGGAUCACCCAUGUUAGAUUGGUGGAUAGAUGUUGAUGAGAAGGACUUUUGAGUG | – | – | 66.7 nM | 116 nM |
| GUCAUACAUGAGGAUCACCCAUGUAAGGAUAUGCUAGCGGUCGGCUGACUGACUGCUAGCAGAAGGUACAUGAU | – | – | 64.1 nM | 90 nM |
| GUGCGUGGCUAGGAUAUUGUGGAGUUUAGUCAGCGAGAAGGAGCCACAUGAGGAUCACCCAUGUGGUGUAGCUC | – | – | 17.2 nM | 94.5 nM |
| GUCCUCAAGACAGGAUAUCCAUACAACGCGCUAGGAGAAGGGUCUACAUGAGGAUCACCCAUGUGAUUCUGAGAAUUUGGUGGG | – | – | 313 nM | 148 nM |
| UCUCGAUGUGUAGGAUAUCUGACCACUAUGACAAGAGAAGGGCACAUGAGGAUCACCCAUGUGGAGGACCACUGGUUCAGAUUA | – | – | 40.9 nM | 51 nM |
| GUCGGAAACGACAAUGAUAGGACUGAGGAUAUACAUAAGUUUGUCCAUACAUGAGGAUCACCCAUGUAGAAGGCAGUCCUAUCU | – | – | 6.33 nM | 15.9 nM |
| AAAGAGCGAGGAUAUGCGUGCCGGUGCGGCCAGCCGAUGUGACAUGAGGAUCACCCAUGUAGAAGGCGCAGAAA | – | – | 14.3 nM | 14.7 nM |
| UUUUAACAUGAGGAUCACCCAUGUGAGGAUAUCGAAAUUUAUAUUAAUAUUAAUUAUUCGAGAAGGCACAUUUU | – | – | 119 nM | 126 nM |
| AAAUUGCUAGAGGAUAUCGGAUAGGAUCUAUUACGAGAAGGUUAGACAUGAGGAUCACCCAUGUUCUGUUGGGA | – | – | 42.6 nM | 123 nM |
| GAUCCUUCUGUUAGGAUAUGCUUUGGGCUUCCGCAGCAGAAGGAACAUGAGGAUCACCCAUGUCAAAUAACAUC | – | – | 21.4 nM | 22.8 nM |
| AACGGGUGGGUAGGAUAUGGCUAUGUCUCAUUGCUAGAAGGACCAGCUACUACAUGAGGAUCACCCAUGUCGUAGUGCACCCAG | 20.5 nM | 6.04 nM | – | – |
| GUGUACAGAGGAUAUACAUGAGCAUGGAAACAUGCAUCCUCACAUGAGGAUCACCCAUGUAGAAGGCUGUACAC | – | – | 26.6 nM | 31.6 nM |
| UAAAGUUAAGGAGGAUAUUACAUGAGGAUCACCCAUGUAAUGGGCUCGGUGUAAGAAGGCCUUGAGUCGAAGUUUCGGAUAAGG | – | – | 9.05 nM | 18.6 nM |
| UUGGACGUCGUAGGAUAUCUAGGAUAUUCCUACAUGAGGAUCACCCAUGUUGACAUGGAAGAAGGACAGAAGGACGAUGUCCAU | 14.9 nM | 11 nM | – | – |
| GACACGUAAGGAUAUUGAGGGUAGAUGUGAGUCUAGCCCGGCAAGAAGGUACAUGAGGAUCACCCAUGUCCCGG | – | – | 13.6 nM | 17 nM |
| AGCUACGUUUCGUAGCAGUGUCAUCGAGAAGGCUCAUAUACAUGAGGAUCACCCAUGUUAACAUGGGAGGAUAUCGAUGAUACA | 50.2 nM | 6.64 nM | – | – |
| UCUCAUAUGCAGGAUAUCCAUGGCGGGCGGAGAGGAGAAGGGCAUACAUGAGGAUCACCCAUGUGUCCCGUGGG | – | – | 27.2 nM | 41.2 nM |
| UCGCUGCGAGGAUAUACGUGCGCGCGCUCGCGUUCGCGCGUACAUGAGGAUCACCCAUGUAGAAGGCGCGCUGC | – | – | 13.5 nM | 13.2 nM |
| UGGAUCAUCGGAGGAUAUCAUGUAAAUACAUGAGGAUCACCCAUGUCGUACGAGAGUACGGAGAUUGAGAAGGCCGAUGAUCCU | 24.6 nM | 15.4 nM | – | – |
| AUUAAACAUGAGGAUCACCCAUGUCAACAAAGUCGAGGAUAUGGGCAUAUUAUCUUAUUUCCAGAAGGCGAAUAAU | 121 nM | 33.9 nM | – | – |
| GUCGGAAACGACAAGUAGCAAUCGGAGGAUAUUCAUGAAAACAUGAGGAUCACCCAUGUAAAUUGGGAGAAGGCCGAUUGCUAC | 91.6 nM | 8.48 nM | – | – |
| GCGAUUUUGUAGAAGGUACGUGAUAAGACAAAGUAAGGAUAUACUGACAUGAGGAUCACCCAUGUAUAAAUAGUUAACAGUCGC | 18.5 nM | 11.7 nM | – | – |
| UUACCUUAUGAGAAGGCGAUCAUGAAACAUGAUCGAGGAUAUCAUGUAAACAUGAGGAUCACCCAUGUAUGGGUAUUAUGGUAC | 86.6 nM | 27.8 nM | – | – |
| AUGAGUAAAGCAGGAUAUCUAUUGUCUCUGUAACAUGAGGAUCACCCAUGUAGAGAAGGGCUUAGUCAUACACUUCGAAGUUGA | – | – | 9.13 nM | 10.1 nM |
| UUUGUUGUUGUGAGGAUAUCGUUGUUAUUUUGAAACGAGAAGGCACAUGAGGAUCACCCAUGUUUGUUGUUGGU | – | – | 52.1 nM | 195 nM |
| GUAGCUAUUAAAGGAUAUUCAUACCGGAGACGGACAUGAGGAUCACCCAUGUGGCGAAAGCCUUGGGAGAAGGUUAUUAGCUAC | 452 nM | 17.7 nM | – | – |
| CGCAAGUAUACAUGAGGAUCACCCAUGUCAAAUAUGGUAAUCAGAAGGUACAAUUCAAUAUAUAGUAAGGAUAUGAAUUUUGCG | 59 nM | 23.3 nM | – | – |

| Sequence | apparent Kd [1] | apparent Kd [2] | apparent Kd [3] | apparent Kd [4] |
| --- | --- | --- | --- | --- |
| UUUUAUUAGUAAGGAUAUACUAGCGAUUAGCUUGUAGAAGGUACAGUCUUAUGUAUAGCAUGUUAACAUGAGGAUCACCCAUGU | 20.9 nM | 14 nM | – | – |
| CAGCGCUGUUGAGAGGAUAUGCGGUGAUGGACAUGAGGAUCACCCAUGUUAGCGACAGCAUUACGGUAGAAGGCUCCACAGCUGC | 22.9 nM | 13.8 nM | – | – |
| AAAUAAAGUACCUUGAUAUCCUCACAUGAGGAUCACCCAUGUCAGGAUAUUUGUCCUAAAAGGACAGAGAAGGGACAAGGUAUA | – | – | 5.82 nM | 6.19 nM |
| AACUAACAUGAGGAUCACCCAUGUUGCAGCGGUUGAGGAUAUGUGGGUGAAAAUAGCAUGGCAGAAGGCGAGUGUA | 120 nM | 238 nM | – | – |
| UUUCCAUAGAUAGGAUAUCAGUUUACAUGAGGAUCACCCAUGUUCUCUUUGGUUAUAAUUAUAUCUGAGAAGGAUCUUGAUGAA | 29.6 nM | 26.3 nM | – | – |
| GGGCUGUCAGGAUAUGCUUCGGCUUCGGAAAUGAAGUUGAAGUAGAAGGGACAUGAGGAUCACCCAUGUGGCCC | – | – | 28.9 nM | 35 nM |
| CCGGCUGCCGUGAGGAUAUGCCCGCGCGCCCGCGGGCAGAAGGCACAUGAGGAUCACCCAUGUCCUGCGGUCCC | – | – | 17.4 nM | 19.9 nM |
| GCGCUUAUACAGAAGGCCAUAUACAUGAGGAUCACCCAUGUUAUUUGGUGGAGGAUAUGUUUUUUAUUACAGGUUGAUGAGCGC | 7.58 nM | 6.52 nM | – | – |
| AAACAUGUCCGAGGAUAUCUGAAAACAUUUUUAAGAGAAGGCGGACAUGAGGAUCACCCAUGUCUCUCCUCAUCAAAUCCAAAU | – | – | 17.5 nM | 73.2 nM |
| UUACUAUUGGAGAAGGCUCAAUAAUAUAUAAAGGGAGGAUAUCCAACAUGAGGAUCACCCAUGUUUCACCCAUAUGAGGAUCAC | – | – | 13.1 nM | 12.5 nM |
| AAAAAACAUGAGGAUCACCCAUGUCAGGAUAUCAUAAAAAAAAAAAAAAAAAAAAAAGUGAGAAGGGACAAAAA | – | – | 91.7 nM | 71.5 nM |
| AUGCUUUAUGUAGGAUAUUCAAACGGUAAGAAUGGAGAAGGACAUGAGGAUCACCCAUGUAAAAUAUUAUUAGAUAUCAUACAU | – | – | 22.1 nM | 19.4 nM |
| AAAAGCAACACAGGAUAUAUCACGGGUGAUUUGAUAGAAGGGUGAGCGAAAGAGAGCAACAUGAGGAUCACCCAUGUAUGUUUG | 304 nM | 184 nM | – | – |
| CAGUACUGAGGAUAUACAUGAGGAUCACCCAUGUGUUCCAGGUAGGAAACUAGCAAAAGUAGAAGGCAGUACUG | – | – | 19 nM | 127 nM |
| GUUUACCGAGGAUAUACAUGAGGAUCACCCAUGUUCCUAACAAACGUCGGUUCAGCGUGUAGAAGGCGGACCUA | – | – | 17.9 nM | 28.4 nM |
| GCACGAGACUAAGGAUAUGGAGUGUCUACAUUAAACAUGAGGAUCACCCAUGUAGAGAGUAUGAUUCAGAAGGUAGAGACGUGC | 53.6 nM | 25.2 nM | – | – |
| GUACCUUAUGAGAAGGCGGUCAUGAAACAUGAUCGAGGAUAUCAUGUAAACAUGAGGAUCACCCAUGUAUGGGUAUUAUGGUAA | 61.1 nM | 11.2 nM | – | – |
| AGCAUGUGAGGAUAUGUGAGCCUCAUCCGAAGGACGAGGGAAUAGAAGGCACAUGAGGAUCACCCAUGUGAUGA | – | – | 27.3 nM | 74.3 nM |
| UUAUGUUUUGUAGGAUAUCAUUAGUUAUGUAUUAUAAUUGAAAUUUUGAUUUGAGAAGGACAUUUACAUGAGGAUCACCCAUGU | – | – | 13.4 nM | 9.92 nM |
| CCUAUGUGAGGAUAUCACUGGUCUUCUUUUAUUUUUUACAGUGAGAAGGCACAUGAGGAUCACCCAUGUCGGUG | – | – | 107 nM | 36.4 nM |
| AGAUAUGAUGCAGGAUAUCUAUCUUGAAUGAGGAGAGAAGGGCAAGUAGAUAGAUAAGCCUCAUGACAUGAGGAUCACCCAUGU | – | – | 14.8 nM | 15.2 nM |
| AUAUACUUCCAGAAGGCACAUGAGGAUCACCCAUGUACGUCUGACAUCGUGUGAGGAUAUGGAGCACGAACGCUAAAGCGGGCA | – | – | 7.92 nM | 21.3 nM |
| UGAUCUAUGUAGAAGGCCCAUAUCUAUAUUUAGGGAGGAUAUACAUGAGGAUCACCCAUGUAUAGAGCGAGUGGACUCGUCACC | – | – | 18.1 nM | 47.3 nM |
| CCCAAACUUGGGUUUAAUGGUUCAUAGGAUAUGCUUGUACAUGAGGAUCACCCAUGUACUAUUGUGCAGAAGGGUGCAUGGCAA | 39.8 nM | 26.3 nM | – | – |
| GGUGGCGUGAUAACGCUAGAUAUAACAUGAGGAUCACCCAUGUAGGAUAUCCCGCCGUGAGGGCGGGAGAAGGACAACCGAUGG | – | – | 37.1 nM | 34.9 nM |
| AAUGAGACCGCAGGAUAUCCACAUGAGGAUCACCCAUGUUCUCAGACCGGAAGCACGAUCUGCGAGGAGAAGGGCGACCUCAUA | 716 nM | 53.1 nM | – | – |
| AUGGUUGUCGUAGGAUAUGUAGGAUAUUCCUACAUGAGGAUCACCCAUGUUCGCAUGGAAGAAGGACAGAAGGACGAUGACCAG | 1020 nM | 9.57 nM | – | – |
